In ChEMBL document CHEMBL4433237, “6,6'-Dihydroxythiobinupharidine as a poison of human type II topoisomerases” (Bioorg Med Chem Lett, 2019):
Active and inactive are the calls of the source. No cut-off for these calls is given here.

Key:
[1] = biological target: DNA topoisomerase 2-beta (Homo sapiens) (UniProt Q02880); assay: (§1) Inhibition of recombinant human topoisomerase-2beta expressed in Saccharomyces cerevisiae assessed as increase in double-stranded DNA cleavage at 0 to 1000 uM using supercoiled pBR322 DNA as substrate incubated for 6 mins measured after 30 mins by ethidium bromide staining based agarose gel electrophoresis method relative to control
In short: (§2)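 Human topoisomerase IIα or IIβ with negatively supercoiled plasmid. Cleavage trapped with SDS. Supercoiled, nicked and linear forms resolved on ethidium bromide-stained agarose gels. Cleavage normalized to linear standards set to 100%. Three independent experiments.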

[2] = biological target: DNA topoisomerase 2-alpha (Homo sapiens) (UniProt P11388); assay: (§3) Covalent poison activity at recombinant human topoisomerase-2alpha expressed in Saccharomyces cerevisiae assessed as decrease in pBR322 DNA cleavage up to 1000 uM using supercoiled pBR322 DNA as substrate incubated for 6 mins and measured after 30 mins in presence of glutathione by ethidium bromide staining based agarose gel electrophoresis method relative to control
[3] = biological target: DNA topoisomerase 2-alpha (Homo sapiens) (UniProt P11388); assay: (§4) Poison activity at recombinant human topoisomerase-2alpha expressed in Saccharomyces cerevisiae assessed as increase in double-stranded DNA cleavage at 500 uM using supercoiled pBR322 DNA as substrate preincubated for 120 sec followed by substrate addition incubated for 6 mins and measured after 30 mins by ethidium bromide staining based agarose gel electrophoresis method relative to control
In short: (§5)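 500 μM compound preincubated with topoisomerase IIα for varying times before DNA addition. Double-stranded breaks measured and expressed relative to the zero-time level set to 1.0. Three independent experiments.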

[4] = biological target: DNA topoisomerase 2-alpha (Homo sapiens) (UniProt P11388); assay: as §3, with “ascorbic acid” for “glutathione”
[5] = biological target: DNA topoisomerase 2-alpha (Homo sapiens) (UniProt P11388); assay: Poison activity at recombinant human topoisomerase-2alpha expressed in Saccharomyces cerevisiae assessed as rate of DNA ligation time at 0 to 500 uM incubated for 6 mins by agarose gel electrophoresis method (reference value: 12.5 sec)
[6] = organism: Homo sapiens; assay: (§6) Covalent poison activity at recombinant human N-terminal topoisomerase-2alpha C-terminal domain deletion mutant expressed in Saccharomyces cerevisiae assessed as increase in pBR322 DNA cleavage at 0 to 1000 uM using supercoiled pBR322 DNA as substrate incubated for 6 mins and measured after 30 mins by ethidium bromide staining based agarose gel electrophoresis method relative to control
In short: (§7)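 Plasmid cleavage with topoisomerase IIα truncations: C-terminal deletion construct keeping the N-terminal portion or catalytic core, residues 431–1193, lacking both N- and C-terminal domains. Compound at 0–1000 μM. Cleavage complexes trapped with SDS. Negatively supercoiled, nicked and linear forms resolved on ethidium bromide-stained agarose gels. Cleavage normalized to linear standards set to 100%.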

[7] = biological target: DNA topoisomerase 2-alpha (Homo sapiens) (UniProt P11388); assay: Poison activity at recombinant human topoisomerase-2alpha expressed in Saccharomyces cerevisiae assessed as stabilization of DNA-enzyme cleavage complex at 500 uM using supercoiled pBR322 DNA as substrate incubated for 10 mins and measured after 0 to 240 mins by ethidium bromide staining based agarose gel electrophoresis method
[8] = system: DNA; assay: Induction of DNA cleavage in supercoiled pBR322 DNA at 500 uM incubated for 6 mins measured after 30 mins by ethidium bromide staining based agarose gel electrophoresis method relative to control; type: nucleic-acid assay; conditions: Escherichia coli
In short: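 Control with enzyme omitted: 500 μM compound incubated with plasmid DNA alone under DNA cleavage assay conditions. Products resolved on ethidium bromide-stained agarose gel. Two independent experiments.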

[9] = biological target: DNA topoisomerase 2-alpha (Homo sapiens) (UniProt P11388); assay: as §1, with “topoisomerase-2alpha” for “topoisomerase-2beta”; in short: as §2
[10] = biological target: DNA topoisomerase 2-alpha (Homo sapiens) (UniProt P11388); assay: as §4, with “assessed as enzyme inactivation time by measuring increase in” for “assessed as increase in”; in short: as §5
[11] = biological target: DNA topoisomerase 2-alpha (Homo sapiens) (UniProt P11388); assay: Inhibition of recombinant human topoisomerase-2alpha expressed in Saccharomyces cerevisiae assessed as increase in double-stranded DNA cleavage at 500 uM using supercoiled pBR322 DNA as substrate incubated for 6 mins measured after 30 mins in presence of EDTA by ethidium bromide staining based agarose gel electrophoresis method relative to control
In short: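 Human topoisomerase IIα, plasmid DNA and 500 μM compound. After reaction, mixtures treated with 25 mM EDTA before SDS to remove active-site Mg2+, versus reactions stopped with SDS before EDTA. Cleavage read on ethidium bromide-stained agarose gel. Two independent experiments.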

[12] = biological target: DNA topoisomerase 2-alpha (Homo sapiens) (UniProt P11388); assay: as §3, with “dithiothreitol” for “glutathione”
[13] = organism: Homo sapiens; assay: as §6, with “human” for “human N-terminal”, “topoisomerase-2alpha N- and” for “topoisomerase-2alpha”, “mutant” for “mutant expressed in Saccharomyces cerevisiae”; in short: as §7
[14] = organism: Homo sapiens; assay: as §6, with “human” for “human N-terminal”, “topoisomerase-2alpha N- and” for “topoisomerase-2alpha”, “mutant” for “mutant expressed in Saccharomyces cerevisiae”, “50” for “0 to 1000”
In short: (§8)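 Enzyme is a human topoisomerase IIα catalytic core (residues 431–1193) lacking the N- and C-terminal domains. Negatively supercoiled plasmid is the substrate. Double-stranded breaks are read as linear plasmid on ethidium bromide-stained agarose gels and compared with a linear standard. Values are means ± SD of three independent experiments.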

[15] = organism: Homo sapiens; assay: as §6, with “human” for “human N-terminal”, “topoisomerase-2alpha N- and” for “topoisomerase-2alpha”, “mutant” for “mutant expressed in Saccharomyces cerevisiae”, “100” for “0 to 1000”; in short: as §8

DNA topoisomerase 2-alpha (Homo sapiens), sequence (P11388 whole entry, the tested form may be a part): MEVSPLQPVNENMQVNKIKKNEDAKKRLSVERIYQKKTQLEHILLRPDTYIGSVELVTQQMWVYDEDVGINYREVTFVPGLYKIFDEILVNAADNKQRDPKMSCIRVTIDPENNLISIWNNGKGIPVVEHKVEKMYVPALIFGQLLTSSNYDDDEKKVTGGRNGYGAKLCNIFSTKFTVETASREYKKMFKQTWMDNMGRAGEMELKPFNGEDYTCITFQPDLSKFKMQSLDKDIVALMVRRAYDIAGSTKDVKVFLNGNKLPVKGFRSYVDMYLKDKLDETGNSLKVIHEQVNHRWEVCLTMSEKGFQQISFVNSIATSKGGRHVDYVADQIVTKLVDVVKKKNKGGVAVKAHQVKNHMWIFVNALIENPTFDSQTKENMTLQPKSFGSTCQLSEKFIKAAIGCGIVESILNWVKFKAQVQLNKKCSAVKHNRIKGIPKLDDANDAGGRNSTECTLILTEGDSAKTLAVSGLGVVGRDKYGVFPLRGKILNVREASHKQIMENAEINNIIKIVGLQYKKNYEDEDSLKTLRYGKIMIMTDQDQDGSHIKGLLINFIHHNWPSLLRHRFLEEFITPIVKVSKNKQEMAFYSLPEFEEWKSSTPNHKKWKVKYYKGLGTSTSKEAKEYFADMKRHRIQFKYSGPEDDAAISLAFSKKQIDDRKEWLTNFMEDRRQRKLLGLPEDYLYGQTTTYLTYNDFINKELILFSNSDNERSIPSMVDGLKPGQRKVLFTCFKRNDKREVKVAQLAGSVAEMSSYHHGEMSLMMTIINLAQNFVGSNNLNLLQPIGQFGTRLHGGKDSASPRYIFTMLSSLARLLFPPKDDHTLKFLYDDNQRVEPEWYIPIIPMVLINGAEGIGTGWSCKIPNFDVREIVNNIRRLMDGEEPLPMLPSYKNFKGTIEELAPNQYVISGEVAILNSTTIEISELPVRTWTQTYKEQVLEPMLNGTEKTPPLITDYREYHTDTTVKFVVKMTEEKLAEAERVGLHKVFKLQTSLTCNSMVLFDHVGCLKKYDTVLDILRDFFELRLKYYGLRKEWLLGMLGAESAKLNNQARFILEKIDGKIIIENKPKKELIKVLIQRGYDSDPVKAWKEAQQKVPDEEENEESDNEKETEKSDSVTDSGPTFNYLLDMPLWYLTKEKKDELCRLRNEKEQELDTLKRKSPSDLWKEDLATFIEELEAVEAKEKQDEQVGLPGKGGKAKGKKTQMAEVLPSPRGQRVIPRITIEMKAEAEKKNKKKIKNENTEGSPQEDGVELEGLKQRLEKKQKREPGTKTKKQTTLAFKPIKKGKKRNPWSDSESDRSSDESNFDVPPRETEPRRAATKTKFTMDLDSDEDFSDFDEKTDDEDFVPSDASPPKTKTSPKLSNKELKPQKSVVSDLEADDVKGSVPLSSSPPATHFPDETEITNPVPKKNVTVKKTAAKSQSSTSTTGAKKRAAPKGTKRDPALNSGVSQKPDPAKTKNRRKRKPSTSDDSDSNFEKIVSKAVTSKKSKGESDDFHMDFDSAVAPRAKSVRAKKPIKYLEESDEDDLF
DNA topoisomerase 2-beta (Homo sapiens), sequence (Q02880 whole entry): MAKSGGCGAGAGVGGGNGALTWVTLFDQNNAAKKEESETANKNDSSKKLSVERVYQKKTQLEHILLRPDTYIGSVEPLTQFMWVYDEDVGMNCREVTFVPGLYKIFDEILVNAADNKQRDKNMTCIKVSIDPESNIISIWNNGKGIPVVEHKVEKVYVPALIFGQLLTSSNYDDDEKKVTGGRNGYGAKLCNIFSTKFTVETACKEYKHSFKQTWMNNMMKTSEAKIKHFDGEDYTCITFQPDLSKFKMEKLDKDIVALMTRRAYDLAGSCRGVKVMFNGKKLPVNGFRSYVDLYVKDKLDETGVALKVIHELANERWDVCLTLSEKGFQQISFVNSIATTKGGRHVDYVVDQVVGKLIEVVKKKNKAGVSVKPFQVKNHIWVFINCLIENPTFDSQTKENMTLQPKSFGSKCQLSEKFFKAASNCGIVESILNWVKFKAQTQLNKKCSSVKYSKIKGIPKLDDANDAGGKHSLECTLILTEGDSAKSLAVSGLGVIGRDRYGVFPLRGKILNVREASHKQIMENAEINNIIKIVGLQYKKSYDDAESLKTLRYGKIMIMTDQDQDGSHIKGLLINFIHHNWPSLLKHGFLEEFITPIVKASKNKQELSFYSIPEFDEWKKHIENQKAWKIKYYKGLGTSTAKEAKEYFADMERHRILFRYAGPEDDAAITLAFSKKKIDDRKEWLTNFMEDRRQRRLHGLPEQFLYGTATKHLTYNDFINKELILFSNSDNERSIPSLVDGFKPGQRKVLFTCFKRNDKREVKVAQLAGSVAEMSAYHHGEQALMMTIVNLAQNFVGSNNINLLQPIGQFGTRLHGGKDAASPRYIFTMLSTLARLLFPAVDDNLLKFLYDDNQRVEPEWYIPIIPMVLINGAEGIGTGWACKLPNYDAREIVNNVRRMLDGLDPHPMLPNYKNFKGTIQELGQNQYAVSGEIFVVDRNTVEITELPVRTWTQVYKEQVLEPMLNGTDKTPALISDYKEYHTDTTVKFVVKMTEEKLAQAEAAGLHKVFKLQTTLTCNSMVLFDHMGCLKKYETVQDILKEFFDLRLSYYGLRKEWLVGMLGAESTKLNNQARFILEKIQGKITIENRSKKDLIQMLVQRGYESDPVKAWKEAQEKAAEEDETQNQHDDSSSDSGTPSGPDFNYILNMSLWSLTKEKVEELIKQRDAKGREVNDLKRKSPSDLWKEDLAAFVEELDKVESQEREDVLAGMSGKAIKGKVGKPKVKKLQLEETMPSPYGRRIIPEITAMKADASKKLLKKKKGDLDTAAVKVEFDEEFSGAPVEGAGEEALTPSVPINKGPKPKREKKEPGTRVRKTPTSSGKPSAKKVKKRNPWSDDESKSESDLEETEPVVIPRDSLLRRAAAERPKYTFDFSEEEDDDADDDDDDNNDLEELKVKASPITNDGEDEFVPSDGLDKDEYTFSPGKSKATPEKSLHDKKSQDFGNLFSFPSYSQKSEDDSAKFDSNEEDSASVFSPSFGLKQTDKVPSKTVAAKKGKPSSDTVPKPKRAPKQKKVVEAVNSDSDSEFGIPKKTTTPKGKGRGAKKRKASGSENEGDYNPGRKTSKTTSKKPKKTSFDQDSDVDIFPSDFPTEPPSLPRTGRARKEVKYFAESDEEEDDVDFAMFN

SMILES | fold change (FC) [1] | Activity [2] | inhibition [3] [%] | Activity [4] | T1/2 [5] [s] | Activity [6] | Activity [7] | Activity [8] | fold change (FC) [9] | T1/2 [10] [s] | inhibition [11] | Activity [12] | Activity [13] | Activity [14] | Activity [15]
C[C@@H]1CC[C@@H](c2ccoc2)N2[C@H]1CC[C@@]1(CS[C@@]3(CC[C@H]4[C@H](C)CC[C@@H](c5ccoc5)N4[C@@H]3O)C1)[C@H]2O | 3 | inactive | 100 | inactive | 11 | Active | Active | inactive | 8 | 30 | inactive | inactive | inactive | – | –
COc1cc([C@@H]2c3cc4c(cc3[C@@H](O[C@@H]3O[C@@H]5CO[C@@H](C)O[C@H]5[C@H](O)[C@H]3O)[C@H]3COC(=O)[C@H]23)OCO4)cc(OC)c1O | – | – | – | – | – | – | – | – | – | – | – | – | – | Active | Active
